High-throughput results: PubChem BioAssay, The Scripps Research Institute Molecular Screening Center
Only some compounds are listed: those with a hit (about 1.8% of all), similar ones and a draw of the others.
SIAE primary: human SIAE inhibition, primary screen; SIAE FP-Rh probe binding, fluorescence polarization; Q9HAT2; 370,000 tested, 0.69% active; inhibition, % at 9.66 µM;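 active = inhibition above a cutoff: mean of compounds within the control limits plus 3 SD of those, cut at about 17% in these data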
HTRA1 inh: inhibitors of human serine peptidase HTRA1. Q92743. AID 504803. 340,000 tested, 0.5% active. recombinant HTRA1, FP-rhodamine activity-based probe, fluorescence polarization. inhibition, % at 5.96 µM; in the data active = inhibition above about 36%
Target sequence (Q92743 whole entry, looked up): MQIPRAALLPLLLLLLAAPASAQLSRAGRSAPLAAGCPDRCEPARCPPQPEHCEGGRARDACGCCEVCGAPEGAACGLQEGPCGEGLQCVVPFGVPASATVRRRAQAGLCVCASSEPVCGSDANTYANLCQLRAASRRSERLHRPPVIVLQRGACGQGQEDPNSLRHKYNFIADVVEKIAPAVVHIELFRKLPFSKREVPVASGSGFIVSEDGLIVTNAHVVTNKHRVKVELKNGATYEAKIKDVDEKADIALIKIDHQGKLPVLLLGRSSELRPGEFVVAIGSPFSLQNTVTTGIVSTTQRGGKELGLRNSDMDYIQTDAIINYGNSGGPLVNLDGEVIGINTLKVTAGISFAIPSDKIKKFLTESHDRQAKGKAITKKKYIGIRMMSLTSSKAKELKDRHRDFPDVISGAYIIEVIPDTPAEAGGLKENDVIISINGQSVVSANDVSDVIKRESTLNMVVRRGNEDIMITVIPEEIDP
TCR CD3 inh: human TCR-CD3 binding inhibition. 360,000 tested, 0.37% active. TAMRA-labeled TCR probe fluorescence, biochemical. inhibition, % at 9.4 µM. AID 651800; in the data active = inhibition above about 19%;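 note: recombinant mutant TCR 2C K166C tagged with TAMRA read by polarization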
Tn7 DDE FP: disrupts Tn7 cyclic peptide binding to fibrin D-Dimer-E complex; P02675; FP displacement of FITC-Tn7 peptide from fibrin DD(E); 0% = median of compound wells per plate; inhibition, % at 8.3 µM; 370,000 tested, 0.13% active; AID 720508;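 active = inhibition above the mean of compounds falling within the control limits plus 3 SD of them, cut at about 14% in these data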
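Assay system: Human clot-derived fibrin DD(E) complex | Buffer or medium: Tris/NaCl/CaCl2 buffer, pH 7.8 | Repeats: One replicate per compound | Benchmarks: Aha-Tn7 high control | Measure: % inhibition scaled between sample-field median and high-control FP | Schedule: 10 min plus 3 h, room temperature | Signal: Fluorescence polarization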
Tn6 DDE FP: inhibitors of Tn6 peptide binding to human fibrin DD(E). P02675. Fibrin DD(E) TRITC-Tn6 fluorescence polarization displacement. inhibition, % at 8.3 µM. 370,000 tested, 0.21% active;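 active = inhibition above a per-campaign cutoff: mean of compounds within control limits plus 3 SD, cut at about 15% in these data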
mABHD4 FP: inhibits mouse alpha/beta hydrolase domain 4. inhibition, % at 8.92 µM. 370,000 tested, 0.54% active. purified mABHD4, FP-Rh probe fluorescence polarization. AID 720543;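 active = inhibition exceeding the mean over every tested compound plus 3 SD, cut at about 30% in these data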
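Assay system: mABHD4 protein; medium: HEPES pH 7.0, NaCl, Pluronic buffer; dosing: 8.92 µM, single dose; schedule: 45 min + 60 min at 25 °C; signal: FP readout, ex 525 nm / em 598 nm; read-out: normalized percent inhibition of probe labeling; repeats: single replicate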
DDE Tn6 FP ctr: DD(E)-Tn6 binding inhibition, counter-screen; shares compounds with Tn6 DDE FP; Fibrin DD(E), TRITC-Tn6 fluorescence polarization displacement; 0% = median of compound wells, not DMSO; inhibition, % at 8.3 µM; 680 tested, 2% active; AID 720621;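 active = inhibition above the mean of test compounds lying between the control limits plus 3 SD of those, cut at about 14% in these data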
Tn6 DDE conf: confirmation of inhibitors of Tn6 binding to human fibrin DD(E). shares compounds with Tn6 DDE FP. FP displacement of TRITC-Tn6 peptide from DD(E); 0% = per-plate median of test wells. inhibition, % at 8.3 µM. 680 tested, 10% active. AID 720631;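 active = inhibition above the mean of compounds lying within the control limits plus 3 SD, cut at about 16% in these data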
Large screens that a line does not name were inactive (follow-up assays come after a bar, where shown).

Cc1ccc(NC(=O)/C=C/c2ccc([N+](=O)[O-])s2)cc1	Tn6 DDE FP 18 | DDE Tn6 FP ctr inactive | Tn6 DDE conf inactive
CCCCCCSc1cccc(-c2nc3ccc(C)cn3c2NCc2ccccc2)c1	Tn6 DDE FP 16 | DDE Tn6 FP ctr inactive | Tn6 DDE conf inactive
CC(NCc1cccnc1)c1ccccc1 (stereo not drawn)	Tn6 DDE FP 16 | DDE Tn6 FP ctr inactive | Tn6 DDE conf inactive
O=C(Cc1ccccc1)NC(NNc1ccccc1)(C(F)(F)F)C(F)(F)F	Tn6 DDE FP 15 | DDE Tn6 FP ctr 14 | Tn6 DDE conf inactive
CN(CCc1ccccc1)C1CCCN(C(=O)Cn2cccn2)C1 (stereo not drawn)	Tn6 DDE FP 17 | DDE Tn6 FP ctr inactive | Tn6 DDE conf inactive
CN1OC[C@@H]2CN(C(=O)c3ccc(C#N)cc3)[C@H](c3cccc(Br)c3)C[C@@H]21	none (no result: HTRA1 inh)
Cc1ccc(S(=O)(=O)N(CC(=O)NCC2CCCO2)Cc2cccc(C)c2)cc1 (stereo not drawn)	none
CN(C)N1C(N)=C(C#N)C(c2ccc3c(c2)OCO3)C2=C1CCCC2=O (stereo not drawn)	Tn6 DDE FP 15 | DDE Tn6 FP ctr inactive | Tn6 DDE conf inactive
CC(C)CN1C(=O)C[C@@]2(C(=O)N(C)c3ccc(NS(=O)(=O)c4ccc(F)cc4)cc32)C1c1ccccc1 (stereo partly drawn)	none (no result: HTRA1 inh, TCR CD3 inh)
O=Cc1ccc(O)c(O)c1	none
COc1nc(-c2ccccc2Cl)ccc1C#N	Tn6 DDE FP 18 | DDE Tn6 FP ctr inactive | Tn6 DDE conf inactive
CC(NC(=O)N1CCOCC1)c1ccccc1 (stereo not drawn)	none
COc1cc(O)c(C(CCN2CCN(c3ccccc3)CC2)c2ccc(N(C)C)cc2)c(OC)c1 (stereo not drawn)	none
COc1cccc(CNC(=O)C2=C(C)C(=O)OC23CCC(C)CC3)c1 (stereo not drawn)	Tn6 DDE FP 19 | DDE Tn6 FP ctr inactive | Tn6 DDE conf inactive
COc1ccc(-c2nnc3c4ccccc4c(C)nn23)cc1S(=O)(=O)N1CCN(CCO)CC1	Tn6 DDE FP 23 | DDE Tn6 FP ctr inactive | Tn6 DDE conf inactive
O=C(CN1C(=O)NC2(CCc3ccccc32)C1=O)c1ccc(F)c(F)c1 (stereo not drawn)	none
O=C(NC(c1ccccc1)c1ccccc1)N1CCOCC1	Tn6 DDE FP 16 | DDE Tn6 FP ctr inactive | Tn6 DDE conf inactive
COC(=O)Cn1cc(/C=N/NC(=O)COc2cccc3cccnc23)c2ccccc21	none
CCN(CC(=O)NC1CCCC1)S(=O)(=O)c1ccc(Br)cc1	Tn6 DDE FP 16 | DDE Tn6 FP ctr inactive | Tn6 DDE conf inactive
O=C(CNS(=O)(=O)c1ccc(Cl)s1)N1CCN(c2ccccn2)CC1	none (no result: HTRA1 inh, TCR CD3 inh)
CCOC(=O)[C@]12CCCCC/C=C\1N(CCc1ccc(Cl)cc1)C(=O)[C@H]2CC(=O)N1CCC(c2ccccc2)CC1	none (no result: HTRA1 inh, TCR CD3 inh)
O=[N+]([O-])c1cccc(N(CC(O)CN2CCCCC2)S(=O)(=O)c2ccccc2)c1 (stereo not drawn)	none
Cc1ccc(Cl)cc1NC(=O)CN1C(=O)COc2ccc(S(=O)(=O)N3CCOCC3)cc21	Tn6 DDE FP 16 | DDE Tn6 FP ctr inactive | Tn6 DDE conf inactive
Cc1cc(C)c2ccc(N)nc2c1O	Tn6 DDE FP 29 | DDE Tn6 FP ctr inactive | Tn6 DDE conf inactive
FC(F)(F)c1cccc(N2CCN(C3=Nc4ccccc4Sc4ccccc43)CC2)c1	none (no result: HTRA1 inh, TCR CD3 inh)
CC(C)(C)C(=O)Nc1ccc(S(=O)(=O)N2CCC(c3nc4ccccc4[nH]3)CC2)cc1	Tn6 DDE FP 18 | DDE Tn6 FP ctr inactive | Tn6 DDE conf inactive
COC(=O)[C@]12C=CCN1[C@H](c1ccc(C(F)(F)F)cc1)c1c(c3ccccc3n1S(=O)(=O)c1ccc(C)cc1)C2	Tn6 DDE FP 17 (no result: HTRA1 inh, TCR CD3 inh) | DDE Tn6 FP ctr inactive | Tn6 DDE conf inactive
CCN1C=C(C(=O)OC)C(c2cccc(OC)c2OC)C(C(=O)OC)=C1	Tn6 DDE FP 17 | DDE Tn6 FP ctr inactive | Tn6 DDE conf inactive
O=C(O)c1nn(CCOc2ccc(Br)cc2)c(=O)c2ccccc12	none
